Test results published in ChEMBL document CHEMBL4689842, “EUbOPEN Chemogenomics Library wave 1” (2021).

System: Fibroblast
Assay: Multiplex assay against human fibroblast
Type: toxicity, cell-based
How it was run: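 Values for tubulin, mitochondrial-mass and membrane-permeability phenotypes are per cents of cells with healthy nuclei. These cells were identified by CellPathfinder machine-learning gating of live cells that had been stained at seeding with Hoechst33342, BioTracker Green Microtubule Cytoskeleton Dye, MitoTracker Red and Annexin V Alexa Fluor 680 and imaged on a CQ1 microscope at 37°C and 5% CO2 after compound addition. The gating first set Hoechst high-intensity objects apart from normal cells, then split normal cells into healthy, pyknosed or fragmented nuclei, and pyknosed cells into mitotic or apoptotic.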

[1] = 12 h, 1 µM, compound concentration 1 uM, replicate 1
[2] = 12 h, 1 µM, compound concentration 1 uM, replicate 2
[3] = 12 h, 10 µM, compound concentration 10 uM, replicate 1
[4] = 12 h, 10 µM, compound concentration 10 uM, replicate 2
[5] = 24 h, 1 µM, compound concentration 1 uM, replicate 1
[6] = 24 h, 1 µM, compound concentration 1 uM, replicate 2
[7] = 24 h, 10 µM, compound concentration 10 uM, replicate 1
[8] = 24 h, 10 µM, compound concentration 10 uM, replicate 2
[9] = 48 h, 1 µM, compound concentration 1 uM, replicate 1
[10] = 48 h, 1 µM, compound concentration 1 uM, replicate 2
[11] = 48 h, 10 µM, compound concentration 10 uM, replicate 1
[12] = 48 h, 10 µM, compound concentration 10 uM, replicate 2

## Cc1ccccc1C(c1ccccc1C)N1C2CCC1CC(O)(c1ccccc1)C2 (stereo not given)
[1]
  Population Apoptotic (%): 68%
  Population Fragmented Nuclei (%): 14%
  Population Healthy Nuclei (%): 40%
  Population Mitotic Cells (%): 31%
  Population Normal (%): 84%
  Population Pyknosed Nuclei (%): 44%
  Total Cell Count: 127
[2]
  Population Apoptotic (%): 50%
  Population Fragmented Nuclei (%): 9%
  Population Healthy Nuclei (%): 81%
  Population Hoechst High Intensity Objects (%): 9%
  Population Mitotic Cells (%): 50%
  Population Normal (%): 90%
  Population Pyknosed Nuclei (%): 9%
  Total Cell Count: 80
[3]
  Population Apoptotic (%): 63%
  Population Fragmented Nuclei (%): 23%
  Population Healthy Nuclei (%): 44%
  Population Mitotic Cells (%): 36%
  Population Normal (%): 85%
  Population Pyknosed Nuclei (%): 32%
  Total Cell Count: 161
[4]
  Population Apoptotic (%): 40%
  Population Healthy Nuclei (%): 81%
  Population Mitotic Cells (%): 60%
  Population Normal (%): 86%
  Total Cell Count: 71
[5]
  Population Apoptotic (%): 62%
  Population Healthy Nuclei (%): 55%
  Population Hoechst High Intensity Objects (%): 20%
  Population Mitotic Cells (%): 37%
  Population Normal (%): 79%
  Population Pyknosed Nuclei (%): 28%
  Total Cell Count: 107
[6]
  Population Fragmented Nuclei (%): 9%
  Population Healthy Nuclei (%): 77%
  Population Hoechst High Intensity Objects (%): 4%
  Population Mitotic Cells (%): 80%
  Population Normal (%): 95%
  Total Cell Count: 89
[7]
  Population Apoptotic (%): 47%
  Population Fragmented Nuclei (%): 23%
  Population Healthy Nuclei (%): 47%
  Population Hoechst High Intensity Objects (%): 8%
  Population Mitotic Cells (%): 52%
  Population Normal (%): 91%
  Population Pyknosed Nuclei (%): 28%
  Total Cell Count: 159
[8]
  Population Apoptotic (%): 50%
  Population Fragmented Nuclei (%): 20%
  Population Healthy Nuclei (%): 65%
  Population Mitotic Cells (%): 50%
  Population Normal (%): 93%
  Total Cell Count: 85
[9]
  Population Apoptotic (%): 61%
  Population Fragmented Nuclei (%): 30%
  Population Healthy Nuclei (%): 51%
  Population Hoechst High Intensity Objects (%): 16%
  Population Mitotic Cells (%): 38%
  Population Normal (%): 83%
  Total Cell Count: 121
[10]
  Population Apoptotic (%): 0%
  Population Fragmented Nuclei (%): 60%
  Population Healthy Nuclei (%): 40%
  Population Hoechst High Intensity Objects (%): 0%
  Population Mitotic Cells (%): 0%
  Population Normal (%): 100%
  Population Pyknosed Nuclei (%): 0%
  Total Cell Count: 5
[11]
  Population Apoptotic (%): 40%
  Population Fragmented Nuclei (%): 30%
  Population Healthy Nuclei (%): 59%
  Population Mitotic Cells (%): 60%
  Population Normal (%): 92%
  Population Pyknosed Nuclei (%): 9%
  Total Cell Count: 170
[12]
  Population Apoptotic (%): 100%
  Population Fragmented Nuclei (%): 35%
  Population Healthy Nuclei (%): 62%
  Population Hoechst High Intensity Objects (%): 4%
  Population Mitotic Cells (%): 0%
  Population Normal (%): 95%
  Population Pyknosed Nuclei (%): 1%
  Total Cell Count: 118

## COc1ccccc1CN[C@H]1C2CCN(CC2)[C@H]1C(c1ccccc1)c1ccccc1 [CP-96345]
[1]
  Population Apoptotic (%): 64%
  Population Fragmented Nuclei (%): 25%
  Population Healthy Nuclei (%): 43%
  Population Hoechst High Intensity Objects (%): 13%
  Population Membrane Permeable-Phenotype (%): 27%
  Population Mitochondria Different-Phenotype (%): 9%
  Population Mitotic Cells (%): 35%
  Population Normal (%): 86%
  Population Pyknosed Nuclei (%): 30%
  Population Tubulin-Different-Phenotype (%): 52%
  Total Cell Count: 146
[2]
  Population Apoptotic (%): 66%
  Population Fragmented Nuclei (%): 4%
  Population Healthy Nuclei (%): 92%
  Population Hoechst High Intensity Objects (%): 0%
  Population Membrane Permeable-Phenotype (%): 4%
  Population Mitochondria Different-Phenotype (%): 7%
  Population Mitotic Cells (%): 33%
  Population Normal (%): 100%
  Population Pyknosed Nuclei (%): 3%
  Population Tubulin-Different-Phenotype (%): 8%
  Total Cell Count: 90
[3]
  Population Apoptotic (%): 67%
  Population Fragmented Nuclei (%): 29%
  Population Healthy Nuclei (%): 45%
  Population Hoechst High Intensity Objects (%): 13%
  Population Membrane Permeable-Phenotype (%): 6%
  Population Mitochondria Different-Phenotype (%): 44%
  Population Mitotic Cells (%): 32%
  Population Normal (%): 86%
  Population Pyknosed Nuclei (%): 25%
  Population Tubulin-Different-Phenotype (%): 84%
  Total Cell Count: 129
[4]
  Population Apoptotic (%): 50%
  Population Fragmented Nuclei (%): 2%
  Population Healthy Nuclei (%): 86%
  Population Hoechst High Intensity Objects (%): 3%
  Population Membrane Permeable-Phenotype (%): 1%
  Population Mitochondria Different-Phenotype (%): 45%
  Population Mitotic Cells (%): 50%
  Population Normal (%): 96%
  Population Pyknosed Nuclei (%): 10%
  Population Tubulin-Different-Phenotype (%): 26%
  Total Cell Count: 77
[5]
  Population Apoptotic (%): 63%
  Population Fragmented Nuclei (%): 26%
  Population Healthy Nuclei (%): 49%
  Population Hoechst High Intensity Objects (%): 15%
  Population Membrane Permeable-Phenotype (%): 23%
  Population Mitochondria Different-Phenotype (%): 8%
  Population Mitotic Cells (%): 36%
  Population Normal (%): 84%
  Population Pyknosed Nuclei (%): 24%
  Population Tubulin-Different-Phenotype (%): 41%
  Total Cell Count: 161
[6]
  Population Apoptotic (%): 54%
  Population Fragmented Nuclei (%): 4%
  Population Healthy Nuclei (%): 85%
  Population Hoechst High Intensity Objects (%): 2%
  Population Membrane Permeable-Phenotype (%): 1%
  Population Mitochondria Different-Phenotype (%): 4%
  Population Mitotic Cells (%): 45%
  Population Normal (%): 97%
  Population Pyknosed Nuclei (%): 9%
  Population Tubulin-Different-Phenotype (%): 17%
  Total Cell Count: 114
[7]
  Population Apoptotic (%): 55%
  Population Fragmented Nuclei (%): 41%
  Population Healthy Nuclei (%): 43%
  Population Hoechst High Intensity Objects (%): 22%
  Population Membrane Permeable-Phenotype (%): 3%
  Population Mitochondria Different-Phenotype (%): 41%
  Population Mitotic Cells (%): 44%
  Population Normal (%): 77%
  Population Pyknosed Nuclei (%): 14%
  Population Tubulin-Different-Phenotype (%): 86%
  Total Cell Count: 156
[8]
  Population Apoptotic (%): 40%
  Population Fragmented Nuclei (%): 2%
  Population Healthy Nuclei (%): 81%
  Population Hoechst High Intensity Objects (%): 1%
  Population Membrane Permeable-Phenotype (%): 2%
  Population Mitochondria Different-Phenotype (%): 31%
  Population Mitotic Cells (%): 60%
  Population Normal (%): 98%
  Population Pyknosed Nuclei (%): 16%
  Population Tubulin-Different-Phenotype (%): 14%
  Total Cell Count: 92
[9]
  Population Apoptotic (%): 42%
  Population Fragmented Nuclei (%): 30%
  Population Healthy Nuclei (%): 60%
  Population Hoechst High Intensity Objects (%): 14%
  Population Membrane Permeable-Phenotype (%): 20%
  Population Mitochondria Different-Phenotype (%): 3%
  Population Mitotic Cells (%): 57%
  Population Normal (%): 85%
  Population Pyknosed Nuclei (%): 9%
  Population Tubulin-Different-Phenotype (%): 29%
  Total Cell Count: 169
[10]
  Population Apoptotic (%): 50%
  Population Fragmented Nuclei (%): 36%
  Population Healthy Nuclei (%): 61%
  Population Hoechst High Intensity Objects (%): 12%
  Population Membrane Permeable-Phenotype (%): 25%
  Population Mitochondria Different-Phenotype (%): 4%
  Population Mitotic Cells (%): 50%
  Population Normal (%): 87%
  Population Pyknosed Nuclei (%): 2%
  Population Tubulin-Different-Phenotype (%): 36%
  Total Cell Count: 82
[11]
  Population Apoptotic (%): 83%
  Population Fragmented Nuclei (%): 36%
  Population Healthy Nuclei (%): 58%
  Population Hoechst High Intensity Objects (%): 25%
  Population Membrane Permeable-Phenotype (%): 2%
  Population Mitochondria Different-Phenotype (%): 36%
  Population Mitotic Cells (%): 16%
  Population Normal (%): 75%
  Population Tubulin-Different-Phenotype (%): 61%
  Total Cell Count: 172
[12]
  Population Apoptotic (%): 25%
  Population Fragmented Nuclei (%): 30%
  Population Healthy Nuclei (%): 66%
  Population Hoechst High Intensity Objects (%): 11%
  Population Membrane Permeable-Phenotype (%): 24%
  Population Mitochondria Different-Phenotype (%): 7%
  Population Mitotic Cells (%): 75%
  Population Normal (%): 88%
  Population Pyknosed Nuclei (%): 4%
  Population Tubulin-Different-Phenotype (%): 60%
  Total Cell Count: 113
